Legend:
[1] = Cytotoxicity against human U87 cells after 96 hrs by trypan blue exclusion assay; type: functional, cell-based, U-87MG ATCC; settings: U-87 MG
Procedure, shortened: (§1)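 Cells grown in DMEM or RPMI with 10% FBS and 1 unit/mL penicillin-streptomycin, seeded at 1.0 × 10⁵ cells/mL/well in 6-well dishes; compound added 24 h later at various concentrations. After 96 h of treatment, viable cells counted by trypan blue exclusion in duplicate wells; dose-response end point.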

PC-3 = test: Cytotoxicity against human PC3 cells after 96 hrs by trypan blue exclusion assay; type: functional, cell-based; settings: PC-3, 96 h
Procedure, shortened: (§2)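 Cells grown in DMEM or RPMI with 10% FBS and penicillin-streptomycin, seeded at 1.0 × 10⁵ cells/mL/well in 6-well dishes. Compound added at a range of concentrations 24 h after seeding. Viable cells counted by trypan blue exclusion from duplicate wells after 96 h of exposure; dose-response end point.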

NCI-H417 = test: Cytotoxicity against human NCI-N417 cells after 96 hrs by trypan blue exclusion assay; type: functional, cell-based; settings: NCI-H417, 96 h; procedure, shortened: as §2
NCI-H157 = test: Cytotoxicity against human NCI-H157 cells after 96 hrs by trypan blue exclusion assay; type: functional, cell-based; settings: NCI-H157, 96 h; procedure, shortened: as §2
[2] = Cytotoxicity against human PS41 cells after 96 hrs by trypan blue exclusion assay; type: cell-based; settings: PS41, 96 h; procedure, shortened: as §2
U-937 = test: Cytotoxicity against human U937 cells after 96 hrs by trypan blue exclusion assay; type: functional, cell-based; settings: U-937, 96 h; procedure, shortened: as §1
[3] = Cytotoxicity against multidrug-resistant human 2008/17/4 cells assessed as cell viability after 96 hrs by trypan blue exclusion; type: functional, cell-based; procedure, shortened: as §1
OPM-2 = test: Cytotoxicity against human OPM2 cells after 96 hrs by trypan blue exclusion assay; type: functional, cell-based; settings: OPM-2, 96 h; procedure, shortened: as §2
[4] = Aqueous solubility of the compound; type: physicochemical; settings: water
DLD-1 = test: Cytotoxicity against human DLD1 cells after 96 hrs by trypan blue exclusion assay; type: functional, cell-based; settings: DLD-1, 96 h; procedure, shortened: as §2
HEL = test: Cytotoxicity against human HEL cells after 96 hrs by trypan blue exclusion assay; type: functional, cell-based; procedure, shortened: as §2
[5] = Cytotoxicity against human Z138C cells after 96 hrs by trypan blue exclusion assay; type: functional, cell-based; procedure, shortened: as §1
[6] = Cytotoxicity against human COLO320 cells after 96 hrs by trypan blue exclusion assay; type: functional, cell-based; settings: COLO 320, 96 h; procedure, shortened: as §2
[7] = Cytotoxicity against human MES-SA cells assessed as cell viability after 96 hrs by trypan blue exclusion; type: functional, cell-based; procedure, shortened: as §2
KB = test: Cytotoxicity against human KB cells after 96 hrs by trypan blue exclusion assay; type: functional, cell-based; procedure, shortened: as §2
HFL1 = test: Induction of apoptosis in human HFL1 cells assessed as PARP1 cleavage at 0.25 to 5 uM after 48 hrs by Western blot analysis; type: cell-based; settings: hfl1, 48 h
Procedure, shortened: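 DU145 or HFL-1 cells plated at 3.0 × 10⁶ per […], treated 24 h later with DMSO or compound for 48 h. Frozen pellets lysed in 1% NP40/PBS with protease inhibitors. Equal protein run on 10% SDS-PAGE, transferred to nitrocellulose, probed with anti-PARP antibody, ECL detection.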

NCI-H187 = test: Cytotoxicity against human NCI-H187 cells after 96 hrs by trypan blue exclusion assay; type: functional, cell-based; settings: NCI-H187, 96 h; procedure, shortened: as §2
[8] = Cytotoxicity against human 451LU cells after 96 hrs by trypan blue exclusion assay; type: functional, cell-based; procedure, shortened: as §2
MDA-MB-157 = test: Cytotoxicity against human MDA-MB-157 cells after 96 hrs by trypan blue exclusion assay; type: functional, cell-based; settings: MDA-MB-157, 96 h; procedure, shortened: as §2
MDA-MB-231 = test: Cytotoxicity against human MDA-MB-231 cells after 96 hrs by trypan blue exclusion assay; type: functional, cell-based; settings: MDA-MB-231, 96 h; procedure, shortened: as §2
[9] = Cytotoxicity against human WM278 cells after 96 hrs by trypan blue exclusion assay; type: functional, cell-based; settings: WM278, 96 h; procedure, shortened: as §1
Raji = test: Cytotoxicity against human Raji cells after 96 hrs by trypan blue exclusion assay; type: functional, cell-based; procedure, shortened: as §1
NCI-H1975 = test: Cytotoxicity against human NCI-H1975 cells after 96 hrs by trypan blue exclusion assay; type: functional, cell-based; settings: NCI-H1975, 96 h; procedure, shortened: as §2
[10] = Cytotoxicity against human HCC1428 cells after 96 hrs by trypan blue exclusion assay; type: functional, cell-based; settings: HCC1428, 96 h; procedure, shortened: as §2
[11] = Cytotoxicity against multidrug-resistant human MES-SA/Dx5 cells assessed as cell viability after 96 hrs by trypan blue exclusion; type: functional, cell-based; settings: MES-SA/Dx5, 96 h; procedure, shortened: as §1
DU-145 = test: Cytotoxicity against human DU145 cells after 96 hrs by trypan blue exclusion assay; type: functional, cell-based; settings: du-145; procedure, shortened: as §2
[12] = Cytotoxicity against human DND1A cells after 96 hrs by trypan blue exclusion assay; type: functional, cell-based; procedure, shortened: as §2
AGS = test: Cytotoxicity against human AGS cells after 96 hrs by trypan blue exclusion assay; type: functional, cell-based; procedure, shortened: as §2
HL-60 = test: Cytotoxicity against human HL60 cells after 96 hrs by trypan blue exclusion assay; type: functional, cell-based; settings: HL-60, 96 h; procedure, shortened: as §2
2008 = test: Cytotoxicity against human 2008 cells assessed as cell viability after 96 hrs by trypan blue exclusion; type: functional, cell-based; settings: Homo sapiens, 2008, 96 h; procedure, shortened: as §2
[13] = Cytotoxicity against human WM239A cells after 96 hrs by trypan blue exclusion assay; type: functional, cell-based; procedure, shortened: as §1
HCT-116 = test: Cytotoxicity against human HCT116 cells after 96 hrs by trypan blue exclusion assay; type: functional, cell-based; settings: HCT-116, 96 h; procedure, shortened: as §2
HCT-15 = test: Cytotoxicity against human HCT15 cells after 96 hrs by trypan blue exclusion assay; type: functional, cell-based; settings: HCT-15, 96 h; procedure, shortened: as §2
BT-474 = test: Cytotoxicity against human BT474 cells after 96 hrs by trypan blue exclusion assay; type: functional, cell-based; settings: BT-474, 96 h; procedure, shortened: as §2
OVCAR-3 = test: Cytotoxicity against human OVCAR3 cells after 96 hrs by trypan blue exclusion assay; type: functional, cell-based; settings: OVCAR-3, 96 h; procedure, shortened: as §2
[14] = Cytotoxicity against human KG1a cells after 96 hrs by trypan blue exclusion assay; type: functional, cell-based; settings: KG-1a; procedure, shortened: as §2
PANC-1 = test: Cytotoxicity against human PANC1 cells after 96 hrs by trypan blue exclusion assay; type: functional, cell-based; settings: PANC-1, 96 h; procedure, shortened: as §2
HCC70 = test: Cytotoxicity against human HCC70 cells after 96 hrs by trypan blue exclusion assay; type: functional, cell-based; settings: HCC70, 96 h; procedure, shortened: as §2
SW480 = test: Cytotoxicity against human SW480 cells after 96 hrs by trypan blue exclusion assay; type: functional, cell-based; settings: SW480, 96 h; procedure, shortened: as §1
BT-20 = test: Cytotoxicity against human BT20 cells after 96 hrs by trypan blue exclusion assay; type: functional, cell-based; settings: BT-20, 96 h; procedure, shortened: as §2
MIA PaCa-2 = test: Cytotoxicity against human MIAPaCa2 cells after 96 hrs by trypan blue exclusion assay; type: functional, cell-based; settings: MIA PaCa-2, 96 h; procedure, shortened: as §2
HeLa = test: Cytotoxicity against human HeLa cells after 96 hrs by trypan blue exclusion assay; type: functional, cell-based; procedure, shortened: as §2
[15] = Cytotoxicity against human WM3211 cells after 96 hrs by trypan blue exclusion assay; type: functional, cell-based; settings: WM3211, 96 h; procedure, shortened: as §1
BXPC-3 = test: Cytotoxicity against human BxPC3 cells after 96 hrs by trypan blue exclusion assay; type: functional, cell-based; settings: BXPC-3, 96 h; procedure, shortened: as §2
Bel-7402 = test: Cytotoxicity against human Bel7402 cells after 96 hrs by trypan blue exclusion assay; type: functional, cell-based; settings: Bel-7402, 96 h; procedure, shortened: as §2
[16] = Cytotoxicity against human RF1 cells after 96 hrs by trypan blue exclusion assay; type: functional, cell-based; settings: RF1, 96 h; procedure, shortened: as §1
CEM/C2 = test: Cytotoxicity against multidrug-resistant human CEM/C2 cells assessed as cell viability after 96 hrs by trypan blue exclusion; type: functional, cell-based; settings: CEM/C2, 96 h; procedure, shortened: as §1
[17] = Cytotoxicity against human WM983A cells after 96 hrs by trypan blue exclusion assay; type: functional, cell-based; procedure, shortened: as §1

COc1cc(OC)c(/C=C/S(=O)(=O)Cc2ccc(OC)c(NCC(=O)[O-])c2)c(OC)c1.[Na+] [RIGOSERTIB SODIUM]
IC50 [1]: 80 nM
IC50 (PC-3): 150 nM
IC50 (NCI-H417): 80 nM
IC50 (NCI-H157): 80 nM
IC50 [2]: > 100000 nM
IC50 (U-937): 10 nM
IC50 [3]: 100 nM
IC50 (OPM-2): 15 nM
solubility [4]: 28 mg/mL
IC50 (DLD-1): 150 nM
IC50 (HEL): 50 nM
IC50 [5]: 75 nM
IC50 [6]: 60 nM
IC50 [7]: 100 nM
IC50 (KB): 70 nM
Activity (HFL1): Non-toxic
IC50 (NCI-H187): 80 nM
IC50 [8]: 25 nM
IC50 (MDA-MB-157): 75 nM
IC50 (MDA-MB-231): 25 nM
IC50 [9]: 150 nM
IC50 (Raji): 75 nM
IC50 (NCI-H1975): 90 nM
IC50 [10]: 60 nM
IC50 [11]: 100 nM
IC50 (DU-145): 100 nM
IC50 [12]: 75 nM
IC50 (AGS): 80 nM
IC50 (HL-60): 20 nM
IC50 2008: 150 nM
IC50 [13]: 75 nM
IC50 (HCT-116): 75 nM
IC50 (HCT-15): 90 nM
IC50 (BT-474): 50 nM
IC50 (OVCAR-3): 75 nM
IC50 [14]: 30 nM
IC50 (PANC-1): 40 nM
IC50 (HCC70): 75 nM
IC50 (SW480): 60 nM
IC50 (BT-20): 80 nM
IC50 (MIA PaCa-2): 50 nM
IC50 (HeLa): 100 nM
IC50 [15]: 75 nM
IC50 (BXPC-3): 75 nM
IC50 (Bel-7402): 100 nM
IC50 [16]: 50 nM
IC50 (CEM/C2): 50 nM
IC50 [17]: 40 nM

Reference: ChEMBL document CHEMBL2010670, “Discovery of a clinical stage multi-kinase inhibitor sodium (E)-2-{2-methoxy-5-[(2',4',6'-trimethoxystyrylsulfonyl)methyl]phenylamino}acetate (ON 01910.Na): synthesis, structure-activity relationship, and biological activity” (J Med Chem, 2011)
